Assay results gathered from unrelated publications.
Each line is one published result; the experiments were not run side by side.
CHRM2: Muscarinic acetylcholine receptor M2 (CHRM2, Homo sapiens, UniProt P08172)
TMPRSS13: TMPRSS13 (Homo sapiens, UniProt Q9BYE2)
PNLIP: Pancreatic triacylglycerol lipase (PNLIP, Sus scrofa, UniProt P00591)

COc1cc2c(cc1OC)CN(CCc1ccc(NC(=O)c3cccc4c(=O)c5cccc(OC)c5[nH]c34)cc1)CC2  Ki (CHRM2; cell-free assay): 0.466 µM
OB1OCc2cc(F)ccc21  IC50 (Carbapenem-hydrolyzing beta-lactamase KPC (KPC-2, Klebsiella pneumoniae, UniProt Q9F663); enzyme activity, inhibitor): 1.1 µM
C[C@H](CCCOS(=O)(=O)O)[C@H]1CC[C@H]2[C@@H]3CC[C@H]4C[C@@H](O)CC[C@]4(C)[C@H]3CC[C@]12C  IC50 (CHRM2; cAMP, antagonist): 9.05 µM
O=C1Nc2ccc3ncsc3c2/C1=C/c1cnc[nH]1  IC50 (Serine/threonine-protein kinase Nek7 (NEK7, Homo sapiens, UniProt Q8TDX7); enzyme activity, inhibitor): 11.9 µM
CS(=O)(=O)N[C@@H](CCC(N)=O)C(=O)N[C@@H](Cc1ccccc1)C(=O)N[C@@H](CCCNC(=N)N)C(=O)c1nccs1  Ki (TMPRSS13; cell-free assay): 0.355 µM
C=CCc1ccc(O)c(-c2cc(CC=C)ccc2O)c1  IC50 (PNLIP; enzyme activity, inhibitor, fluorescence): 3.24 µM
[2H]c1c([2H])c([C@]2([2H])CCCN2C(=O)C(C)(C)Oc2ccc3cn[nH]c3c2)c([2H])c([2H])c1C([2H])([2H])[2H]  IC50 (Receptor-interacting serine/threonine-protein kinase 1 (RIPK1, Homo sapiens, UniProt Q13546); enzyme activity, inhibitor): 0.0018 µM
COc1c2c(cc3c1-c1c(cc4c(c1OC)OCO4)C[C@H](C)[C@H](C)C3)OCO2  IC50 (PNLIP; enzyme activity, inhibitor, fluorescence): 8.65 µM
C[C@H](NC(=O)[C@H](CCC(N)=O)NC(=O)CCCCNC(=N)N)C(=O)N[C@@H](CCCNC(=N)N)C(=O)c1nc2ccccc2s1  Ki (TMPRSS13; cell-free assay): 0.033 µM
